Data reported in ChEMBL document CHEMBL4261518, “Side chain-functionalized aniline-derived ursolic acid derivatives as multidrug resistance reversers that block the nuclear factor-kappa B (NF-κB) pathway and cell proliferation” (Medchemcomm, 2017).
The source made the active and inactive calls. The rule behind the calls is not given here.

Assays:
NCI-H460 [1] = assay: Induction of apoptosis in human NCI-H460 cells assessed as early apoptotic cells at 10 uM after 24 hrs by propidium iodide/Annexin V-FITC staining based flow cytometry (reference value: 2.79%); assay type: functional
NCI-H460 [2] = assay: Cell cycle arrest in human NCI-H460 cells assessed as accumulation at G1-phase at 10 uM after 24 to 48 hrs by propidium iodide staining based flow cytometry (reference value: 41.83%); assay type: functional
NCI-H460 [3] = assay: Cell cycle arrest in human NCI-H460 cells assessed as accumulation at S-phase at 10 uM after 24 to 48 hrs by propidium iodide staining based flow cytometry (reference value: 54.36%); assay type: functional
A549 = assay: Cytotoxicity against human A549 cells after 48 hrs by MTT assay; assay type: functional, cell-based; settings: A549, 48 h
Procedure, shortened: (§1)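 Cells grown overnight in DMEM + 10% FBS at 37 °C under 5% CO2, then given a range of compound concentrations for 48 h. MTT added for about 4 h, medium replaced by DMSO, absorbance read at 570/630 nm. IC50 reported as mean ± SD of five independent experiments.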

MGC-803 = assay: Cytotoxicity against human MGC803 cells after 48 hrs by MTT assay; assay type: functional, cell-based; settings: MGC-803, 48 h; procedure, shortened: as §1
NCI-H460 [4] = assay: Induction of apoptosis in human NCI-H460 cells assessed as early apoptotic cells at 5 uM after 24 hrs by propidium iodide/Annexin V-FITC staining based flow cytometry (reference value: 2.79%); assay type: functional
NCI-H460 [5] = assay: Induction of apoptosis in human NCI-H460 cells assessed as live cells at 5 uM after 24 hrs by propidium iodide/Annexin V-FITC staining based flow cytometry (reference value: 89%); assay type: functional
T-24 = assay: Cytotoxicity against human T24 cells after 48 hrs by MTT assay; assay type: functional, cell-based; settings: T-24, 48 h; procedure, shortened: as §1
NCI-H460 [6] = assay: Induction of apoptosis in human NCI-H460 cells assessed as late apoptotic cells at 5 uM after 24 hrs by propidium iodide/Annexin V-FITC staining based flow cytometry (reference value: 5.4%); assay type: functional
NCI-H460 [7] = assay: Inhibition of TNFalpha-induced NF-kB protein expression in human NCI-H460 cells by Western blot analysis; assay type: functional, cell-based
Procedure, shortened: (§2)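 TNF-α-stimulated NCI-H460 cells treated with compound, lysed in ice-cold RIPA with protease and phosphatase inhibitors, protein measured by Bradford. Equal protein run on 12% SDS-PAGE, transferred to PVDF. Probed overnight at 4 °C for TAK1, TAB1, IKKα, p-IKKα/β or NF-κB p65, then HRP secondary (1:2000), chemiluminescence, β-actin loading control. Three separate experiments.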

NCI-H460 [8] = assay: Cell cycle arrest in human NCI-H460 cells assessed as accumulation at S-phase at 5 uM after 24 to 48 hrs by propidium iodide staining based flow cytometry (reference value: 54.36%); assay type: functional
NCI-H460 [9] = assay: Induction of apoptosis in human NCI-H460 cells assessed as live cells at 10 uM after 24 hrs by propidium iodide/Annexin V-FITC staining based flow cytometry (reference value: 89%); assay type: functional
[10] = Cytotoxicity against human HepG2/DOX cells after 48 hrs by MTT assay; assay type: functional, cell-based; procedure, shortened: as §1
[11] = target: Inhibitor of NF-kappa-B kinase alpha/beta (Homo sapiens) (UniProt O14920+O15111); assay: Inhibition of TNFalpha-induced IKKalpha/beta phosphorylation in human NCI-H460 cells by Western blot analysis; assay type: cell-based; procedure, shortened: as §2
NCI-H460 [12] = assay: Cell cycle arrest in human NCI-H460 cells assessed as accumulation at G1-phase at 5 uM after 24 to 48 hrs by propidium iodide staining based flow cytometry (reference value: 41.83%); assay type: functional
NCI-H460 [13] = assay: Cytotoxicity against human NCI-H460 cells harboring pNF-kB-Luc assessed as reduction in cell viability after 7 hrs by MTT assay relative to control; set-up: concentration or dose not given beside the values; settings: nci-h460, 7 h
NCI-H460 [14] = assay: Inhibition of TNFalpha-induced TAK1 protein expression in human NCI-H460 cells by Western blot analysis; assay type: functional, cell-based; procedure, shortened: as §2
NCI-H460 [15] = assay: Cell cycle arrest in human NCI-H460 cells assessed as accumulation at G2-phase at 5 uM after 24 to 48 hrs by propidium iodide staining based flow cytometry (reference value: 3.82%); assay type: functional
NCI-H460 [16] = assay: Cytotoxicity against human NCI-H460 cells after 48 hrs by MTT assay; assay type: functional, cell-based; settings: NCI-H460, 48 h; procedure, shortened: as §1
[17] = Cytotoxicity against human NCI-H460/DOX cells after 48 hrs by MTT assay; assay type: functional, cell-based; settings: NCI-H460, 48 h; procedure, shortened: as §1
[18] = Resistant factor, ratio of IC50 for human NCI-H460/DOX cells to IC50 for human NCI-H460 cells; assay type: functional
[19] = Inhibition of TNFalpha-induced NF-kB (unknown origin) activation expressed in human NCI-H460 cells after 7 hrs by luciferase reporter gene assay; assay type: cell-based; settings: NCI-H460, 7 h
Procedure, shortened: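 NCI-H460 cells transiently co-transfected with pNF-κB-Luc reporter and pSV-β-galactosidase internal control by lipofectamine. Medium changed after 6 h, then 6 h further culture. TNF-α (15 ng ml–1) plus compound given together for 7 h. Luciferase ratio to TNF-α-only cells, corrected for non-TNF background and viability. IC50 from sigmoidal variable-slope fit.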

NCI-H460 [20] = assay: Cell cycle arrest in human NCI-H460 cells assessed as accumulation at G2-phase at 10 uM after 24 to 48 hrs by propidium iodide staining based flow cytometry (reference value: 3.82%); assay type: functional
NCI-H460 [21] = assay: Induction of apoptosis in human NCI-H460 cells assessed as necrotic cells at 5 uM after 24 hrs by propidium iodide/Annexin V-FITC staining based flow cytometry (reference value: 2.8%); assay type: functional
NCI-H460 [22] = assay: Induction of apoptosis in human NCI-H460 cells assessed as late apoptotic cells at 10 uM after 24 hrs by propidium iodide/Annexin V-FITC staining based flow cytometry (reference value: 5.4%); assay type: functional
NCI-H460 [23] = assay: Induction of apoptosis in human NCI-H460 cells after 24 hrs by propidium iodide/Annexin V-FITC staining based flow cytometry; assay type: functional, cell-based
NCI-H460 [24] = assay: Induction of ROS generation in human NCI-H460 cells at 10 uM after 24 hrs by DCF-DA staining based flow cytometry relative to control; assay type: functional
NCI-H460 [25] = assay: Inhibition of TNFalpha-induced IKKalpha protein expression in human NCI-H460 cells at 5 to 10 uM by Western blot analysis; assay type: functional, cell-based; procedure, shortened: as §2
L02 = assay: Cytotoxicity against human HL7702 cells after 48 hrs by MTT assay; assay type: cell-based; settings: L02, 48 h; procedure, shortened: as §1
HepG2 = assay: Cytotoxicity against human HepG2 cells after 48 hrs by MTT assay; assay type: functional, cell-based; settings: HepG2, 48 h; procedure, shortened: as §1
NCI-H460 [26] = assay: Induction of apoptosis in human NCI-H460 cells assessed as necrotic cells at 10 uM after 24 hrs by propidium iodide/Annexin V-FITC staining based flow cytometry (reference value: 2.8%); assay type: functional
NCI-H460 [27] = assay: Inhibition of TNFalpha-induced TAB1 protein expression in human NCI-H460 cells by Western blot analysis; assay type: functional, cell-based; procedure, shortened: as §2
NCI-H460 [28] = assay: Induction of ROS generation in human NCI-H460 cells at 5 uM after 24 hrs by DCF-DA staining based flow cytometry (reference value: 12.9%); assay type: functional
[29] = Resistant factor, ratio of IC50 for human HepG2/DOX cells to IC50 for human HepG2 cells; assay type: functional
[30] = Cytotoxicity against human SPCA2 cells after 48 hrs by MTT assay; assay type: functional, cell-based; settings: SPCA2, 48 h; procedure, shortened: as §1
NCI-H460 [31] = assay: Induction of ROS generation in human NCI-H460 cells at 10 uM after 24 hrs by DCF-DA staining based flow cytometry (reference value: 12.9%); assay type: functional
NCI-H460 [32] = assay: Induction of apoptosis in human NCI-H460 cells assessed as nuclear condensation after 24 hrs by Hoechst 33258 staining based fluorescence microscopic method; assay type: functional, cell-based
Procedure, shortened: (§3)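 NCI-H460 cells (2 × 10^6) in six-well plates exposed to 5 or 10 μM for 24 h. Fixed 10 min in 4% paraformaldehyde, washed in cold PBS, stained with Hoechst 33258 for 5 min in the dark. Viewed by fluorescence microscopy at ex 350/em 460 nm; brightly stained condensed nuclei scored as apoptotic.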

[33] = target: Transcription factor p65 (Homo sapiens) (UniProt Q04206); assay: Inhibition of TNFalpha-induced NF-kB p65 activation human NCI-H460 cells assessed as reduction in DNA binding ability at 5 to 10 uM by ELISA relative to control; assay type: cell-based
NCI-H460 [34] = assay: Induction of apoptosis in human NCI-H460 cells assessed as chromatin condensation after 24 hrs by Hoechst 33258 staining based fluorescence microscopic method; assay type: functional, cell-based; procedure, shortened: as §3

Transcription factor p65 (Homo sapiens), sequence (Q04206 whole entry): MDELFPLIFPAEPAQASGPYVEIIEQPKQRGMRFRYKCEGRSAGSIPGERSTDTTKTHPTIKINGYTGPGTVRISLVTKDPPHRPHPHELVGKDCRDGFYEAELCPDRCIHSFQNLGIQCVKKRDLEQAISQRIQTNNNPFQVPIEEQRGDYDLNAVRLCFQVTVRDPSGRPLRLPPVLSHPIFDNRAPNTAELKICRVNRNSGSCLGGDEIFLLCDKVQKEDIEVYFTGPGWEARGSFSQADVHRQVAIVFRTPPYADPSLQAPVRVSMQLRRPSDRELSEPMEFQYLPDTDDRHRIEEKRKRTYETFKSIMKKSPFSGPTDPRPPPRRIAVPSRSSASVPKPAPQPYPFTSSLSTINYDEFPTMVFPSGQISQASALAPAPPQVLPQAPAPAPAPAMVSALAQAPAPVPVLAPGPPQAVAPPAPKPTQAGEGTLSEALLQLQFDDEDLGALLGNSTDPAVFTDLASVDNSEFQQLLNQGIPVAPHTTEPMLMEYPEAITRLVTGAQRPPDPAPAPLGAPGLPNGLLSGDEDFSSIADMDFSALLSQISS

For CC(=O)O[C@H]1CC[C@]2(C)[C@H]3CC=C4[C@@H]5[C@@H](C)[C@H](C)CC[C@]5(C(=O)NCCN(C)C)CC[C@@]4(C)[C@]3(C)CC[C@H]2C1(C)C, the Activity (NCI-H460 [1]) was 47.1%, the Activity (NCI-H460 [2]) was 53.82% and the Activity (NCI-H460 [3]) was 41.95%. For the same molecule, the IC50 (A549) was 4.32 µM, the IC50 (MGC-803) was 7.96 µM and the Activity (NCI-H460 [4]) was 12.3%. For the same molecule, the Activity (NCI-H460 [5]) was 79.9%, the IC50 (T-24) was 5.51 µM and the Activity (NCI-H460 [6]) was 3.9%. For the same molecule, the inhibition (NCI-H460 [7]) was “Dose-dependent effect”, the Activity (NCI-H460 [8]) was 46.27% and the Activity (NCI-H460 [9]) was 41.9%. The IC50 [10] was 10.8 µM, the inhibition [11] was “Dose-dependent effect” and the Activity (NCI-H460 [12]) was 49.26%. The Activity (NCI-H460 [13]) was under 5%, the inhibition (NCI-H460 [14]) was “Dose-dependent effect” and the Activity (NCI-H460 [15]) was 4.46%. For the same molecule, the IC50 (NCI-H460 [16]) was 3.08 µM, the IC50 [17] was 5.2 µM and the “Ratio IC50” value [18] was 1.68. The IC50 [19] was 360 nM, the Activity (NCI-H460 [20]) was 4.23% and the Activity (NCI-H460 [21]) was 3.85%. For the same molecule, the Activity (NCI-H460 [22]) was 5.16%, the Activity (NCI-H460 [23]) was “Dose-dependent effect” and the “fold change (FC)” value (NCI-H460 [24]) was over 3. The inhibition (NCI-H460 [25]) was “Active”, the IC50 (L02) was over 50 µM and the IC50 (HepG2) was 8.14 µM. The Activity (NCI-H460 [26]) was 5.8%, the inhibition (NCI-H460 [27]) was “Dose-dependent effect” and the Activity (NCI-H460 [28]) was 14.9%. The “Ratio IC50” value [29] was 1.33, the IC50 [30] was 5.38 µM and the Activity (NCI-H460 [31]) was 40.8%. The Activity (NCI-H460 [32]) was “Dose-dependent effect”, the fold change (FC) [33] was 2.3 and the Activity (NCI-H460 [34]) was “Dose-dependent effect”.
